Results on 97 molecules are retold here after ChEMBL document CHEMBL4513216, “Probing the Open Global Health Chemical Diversity Library for Multistage-Active Starting Points for Next-Generation Antimalarials” (ACS Infect Dis, 2020).

A short description of this data set: Toxicity liver stage against HepG2, at 10uM. Type of data set: cell-based. More on the design: test concentration 10 uM, cell line HepG2-A16-CD81EGFP. The note with it: human, HepG2-A16-CD81EGFP cells; read-out: INHIBITION
In a few lines:
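Uninfected HepG2-A16-CD81EGFP cells, 3 × 10^3 per well, 1536-well, plated on prespotted compound at 10 μM final, parasite-free screening media added to match infected plates; puromycin 10 μM positive, DMSO 0.5% negative; run in parallel with 48 h PbLuc assay at 37 °C, 5% CO2; viability by CellTiter-Glo luminescence, normalized to controls.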
In the case of `CN(C)C(=O)c1cc2ncc(C(=O)NC3CCCC3)cc2n1C`, the cytotoxicity at 10 µM was -2.63%.
Consider `Cc1nn(C)c(C)c1NC(=O)CN1CCCC1c1noc(C2CC2)n1` (configuration not stated), for which the cytotoxicity at 10 µM is -12.1%.
For `OC1(CNCCSc2ccccn2)CNCCOC1` (configuration not stated), the cytotoxicity at 10 µM is -9.41%.
The value for `Cc1nc(CN2CCCn3c(nc(Cn4cncn4)cc3=O)C2)cs1` was 3.75%.
As for `CCn1nc(C)c(C(=O)N2CCC(Nc3ccc(C)nn3)CC2)c1C`, the cytotoxicity at 10 µM was determined as 4.13%.
The value for `Cc1cc(N2C[C@H](NC(=O)C3(C#N)CCOCC3)[C@@H](C(C)C)C2)ccn1` was -4.1%.
`Cn1cnc2cc(CCC(=O)Nc3n[nH]c(C4CCCO4)n3)ccc21` (configuration not stated): the cytotoxicity at 10 µM was -0.863%.
The value for `Cc1ccccc1CNC(Cn1cncn1)c1ccccc1` (configuration not stated) was -1.45%; that for `CN(CC(=O)N1CCN(CC(C)(C)O)CC1)c1ccc(Cl)cn1` was -2.87%; that for `Cc1cc(CNCC2(O)CCOCC2)ccc1F` was 6.71%.
On to `O=C1CCC2(CCN(Cc3nccs3)CC2)N1Cc1ccccc1`, for which the cytotoxicity at 10 µM was 1.54%.
`C1CCc2nnc(CNc3nc(C4CC4)nc4c3CCNCC4)n2CC1`: the cytotoxicity at 10 µM is -7.39%.
As to `CC(C)(C)OC(=O)NC(C)(C)c1noc(CN2CCCCC2)n1`, the cytotoxicity at 10 µM turned out to be 7.57%.
Consider `CC(=O)N1CCN(Cc2ccc(C(F)(F)F)cc2F)CC(O)C1` (configuration not stated), for which the cytotoxicity at 10 µM was -5.34%.
Under `Cc1ccc(NC(=O)CCc2cnn(C)c2)cc1F` stands -1.69%; under `CCCc1nc(CN2CCOC(Cn3cccn3)C2)no1` (configuration not stated), -27.1%.
Regarding `Cc1c[nH]nc1C1CCCN(c2cnccn2)C1` (configuration not stated), the cytotoxicity at 10 µM was 8.75%.
In the case of `O=C1CCC2(CCCN(C(=O)c3cnccn3)CC2)N1` (configuration not stated), the cytotoxicity at 10 µM is -2.66%.
For the molecule `CC(=O)NCCCSC1CCN(c2c(F)cccc2F)C1=O` (configuration not stated), the cytotoxicity at 10 µM is -6.35%.
With `O=C(c1ccc2[nH]ccc2c1)N1CCn2cnc(COCC3CC3)c2C1`, the cytotoxicity at 10 µM stood at 5.22%.
With `Cc1cccc(CN2CCc3ncnc(N4CCOCC4)c3CC2)n1`, the cytotoxicity at 10 µM was -4.95%.
For the molecule `Cn1nnnc1SCC1Cc2ccccc2O1` (configuration not stated), the cytotoxicity at 10 µM was found to be 14.9%.
For the molecule `CCS(=O)(=O)N1Cc2c(Cn3ccnc3)nn(C(C)C)c2C1`, the cytotoxicity at 10 µM came to 11.5%.
Turning to `CC(NC(=O)N(C)Cc1ccsc1)c1ccc2c(c1)CCC(=O)N2` (configuration not stated), the cytotoxicity at 10 µM is -7.23%.
The value for `CCn1nccc1CNc1[nH]cnc2nncc1-2` was 3.15%; that for `Cn1cc(CCC(=O)N2CCCC(n3cncn3)C2)cn1` (configuration not stated) was -15.1%.
For `COc1cc(C(=O)NC(C)(C)CN2CCN(C)CC2)c2ccccc2n1`, the cytotoxicity at 10 µM was -1.41%.
Consider `Cc1ccc(C(=O)N(C)Cc2nccn2CC(F)(F)F)cn1`, for which the cytotoxicity at 10 µM came out at 2.52%.
Under `CSCCC(=O)N1CCN(CC(O)C(C)(C)C)CC1` (configuration not stated) stands -2.06%; under `c1ccc(Cn2cccn2)c(CN2CCC3(CCCNC3)C2)c1` (configuration not stated), -13%.
On to `CCN(C)S(=O)(=O)N1CCC(C(O)c2ccc(Cl)cc2)CC1` (configuration not stated), for which the cytotoxicity at 10 µM came out at 5.84%.
Turning to `Cc1ccc(NC(=O)Nc2cnc(N3CCN(C)CC3)nc2)c(Cl)c1`, the cytotoxicity at 10 µM amounted to 6.07%.
With `CC(C)CC(=O)Nc1ccc(Oc2ccsc2C(=O)O)cc1`, the cytotoxicity at 10 µM came to 7.66%.
Turning to `NS(=O)(=O)CC1CCN(c2ncccc2C(F)(F)F)CC1`, the cytotoxicity at 10 µM is -3.16%.
Consider `COc1ccc(CN2CCCCC2CNC(=O)OC(C)(C)C)cc1F` (configuration not stated), for which the cytotoxicity at 10 µM was -2.26%.
Turning to `OCC1(CC2CCCCO2)CCN(c2cnc3ccccc3n2)CC1` (configuration not stated), the cytotoxicity at 10 µM was determined as 21.1%.
Under `CCCc1nc(CN2CCN(CC(O)c3ccccc3)CC2)no1` (configuration not stated) stands -2.89%; under `CC(C)OCCS(=O)(=O)N1CCN(Cc2ccco2)CC1`, -11.3%; under `CNC(=O)Cc1ccc(NC(=O)NC2(c3cccc(F)c3)CC2)cc1`, 5.74%.
Turning to `Cc1nn(C)c(N(C)C)c1CNCc1ccc(Cn2cccn2)cc1`, the cytotoxicity at 10 µM was determined as 3.73%.
Regarding `O=C(C1CCOC1)N1C[C@H]2CN(Cc3ccncc3)C(=O)[C@H]2C1` (some centres not stated), the cytotoxicity at 10 µM is -105%.
The value for `CCn1c(Cn2cncn2)nnc1C1CCN(Cc2cccnc2)CC1` was 5.91%; that for `Cc1cc(C(=O)N2CCCC2)ccc1NS(C)(=O)=O` was 0.535%.
Under `N#Cc1cccc(NC(=O)C2CCCN2c2nccs2)c1` (configuration not stated) stands -5.28%.
`O=C(O)[C@@]12CN(c3cnccn3)C[C@@H]1CN(C1CCOCC1)C2`: the cytotoxicity at 10 µM is 1.92%.
With `CCCc1cc(N2CCCCC2Cn2cc(C)cn2)n2ncnc2n1` (configuration not stated), the cytotoxicity at 10 µM was -0.554%.
Under `CNC(=O)[C@H]1C[C@H]2CN(Cc3cccc(C)c3)C[C@@H]1O2` stands 8.97%; under `O=S(=O)(c1ccc(-c2cnco2)cc1)N1CCC2(CCCNC2)C1` (configuration not stated), -27.3%.
Take `Cc1ncc(CNC2CC(=O)N(CCc3ccc(F)cc3)C2)n1C` (configuration not stated): the cytotoxicity at 10 µM is -0.309%.
Take `NC(=O)[C@@H]1Cc2ccccc2CN1CCc1cccs1`: the cytotoxicity at 10 µM amounted to 0.436%.
`O=C(c1ccnnc1)N1C[C@H]2CCC[C@@]2(COCc2ccccn2)C1`: the cytotoxicity at 10 µM was -78.7%.
Regarding `c1cc(-c2ccc3nc(C4CCN(CC5CC5)CC4)nn3c2)cs1`, the cytotoxicity at 10 µM was -12.2%.
With `Cn1cc(CN2CCCC3(CCN(c4nncs4)C3)C2)cn1` (configuration not stated), the cytotoxicity at 10 µM turned out to be 5.41%.
Under `Cc1cc(=O)c(C(=O)N2CCC(C(O)Cc3ccccc3)CC2)c(C)[nH]1` (configuration not stated) stands 12.2%; under `CCn1ccnc1CNc1nccc(-c2c(C)nn(C)c2C)n1`, -0.0793%; under `O=C1CC2(CCCCC2)CC(=O)N1CC(O)COCc1ccc(Cl)cc1` (configuration not stated), -1.04%.
With `COc1ccc(OCc2nccc(-c3cc(C(=O)O)ccn3)n2)cc1`, the cytotoxicity at 10 µM is -4.81%.
Regarding `CC(=O)Nc1nc(CN2CCCC2c2cnn(C)c2)cs1` (configuration not stated), the cytotoxicity at 10 µM was -11.8%.
In the case of `COCC(c1cccc(C(F)(F)F)c1)N(C)C(=O)c1ccco1` (configuration not stated), the cytotoxicity at 10 µM was -9.07%.
Take `Cc1cccnc1CN1CCN(CC(=O)N(C)C)[C@@H]2CS(=O)(=O)C[C@@H]21`: the cytotoxicity at 10 µM is -2.33%.
Consider `COCCC(Cc1cccc(Br)c1)C(=O)O` (configuration not stated), for which the cytotoxicity at 10 µM came out at 9.21%.
On to `Cc1ccc(CN2C[C@@H]3[C@@H](C(=O)NCC(C)C)CCS(=O)(=O)[C@@H]3C2)cc1`, for which the cytotoxicity at 10 µM was 0.793%.
Take `Cc1ccccc1Oc1ncccc1CNS(C)(=O)=O`: the cytotoxicity at 10 µM was -22.1%.
`Cc1nonc1CC(=O)N1CCC2(CCCN(C3CCOCC3)C2=O)C1` (configuration not stated): the cytotoxicity at 10 µM was -95.3%.
As for `O=C(CCC(=O)Nc1nnc(C(F)(F)F)s1)NCC1CCCO1` (configuration not stated), the cytotoxicity at 10 µM amounted to 4.65%.
`CC(C)C[C@H](N)COc1cccc(F)c1Oc1cccc(Cl)c1`: the cytotoxicity at 10 µM stood at 86.1%.
With `CC(=O)Nc1nc(CN2CCn3c(nnc3C(C)C)C2)cs1`, the cytotoxicity at 10 µM is -2.17%.
Consider `CCn1c(=O)c2sccc2n(CC(=O)Nc2cccc(Cl)c2)c1=O`, for which the cytotoxicity at 10 µM was 0.115%.
The value for `CC(C)(C)CCS(=O)(=O)NCCc1csc(N2CCCC2)n1` was 8.37%; that for `CS(=O)(=O)c1cncnc1C1CCCN(C(=O)Nc2ccc(F)cc2)C1` (configuration not stated) was -1.86%.
`Cc1cc2cccc(C(=O)N3CCOC(CCN(C)C)C3)c2o1` (configuration not stated): the cytotoxicity at 10 µM was determined as 5.91%.
`CC1(C)CN(C(=O)CCc2nc(-c3ccncc3)no2)CCO1`: the cytotoxicity at 10 µM is -3.16%.
For the molecule `Cc1nn(C)c(N(C)C)c1CNCc1cccc(OCCN(C)C)c1`, the cytotoxicity at 10 µM came out at 1.38%.
The value for `Cc1ncc2c(n1)CN(CC(=O)Nc1nncs1)CC2` was -10.8%; that for `CCc1ncc(C(=O)N(C)C2Cc3ccccc3C2)cn1` was -1.05%.
Regarding `c1cnnc(N[C@@H]2CC[C@@H]3CN(Cc4ccc5cc[nH]c5c4)C[C@@H]32)c1`, the cytotoxicity at 10 µM is -0.423%.
As for `O=C(NCCNc1ncccn1)N1CCc2ccccc2C1`, the cytotoxicity at 10 µM was -5.65%.
Regarding `CNC(=O)C1CCCCN1C(=O)c1sc(-c2ccc(C)o2)nc1C` (configuration not stated), the cytotoxicity at 10 µM worked out at 4.45%.
The value for `CC(C)N1CCC(Cc2cncc(-c3cccc(C(=O)O)c3)n2)CC1` was -20.8%; that for `COCC(=O)N1CCc2[nH]nc(-c3ccc4c(c3)OCO4)c2C1` was -137%; that for `COc1cccc(CNCc2cccnc2)c1` was -1.13%.
As for `CC(C)C(CNC(=O)NCc1cc[nH]n1)N1CCOCC1` (configuration not stated), the cytotoxicity at 10 µM is -7.48%.
In the case of `Cc1cc(Nc2cnccn2)cc(C2CCCN2)n1` (configuration not stated), the cytotoxicity at 10 µM was 2.54%.
Turning to `COc1c(F)cc(-c2cccc3c2OC(CN)C3)cc1F` (configuration not stated), the cytotoxicity at 10 µM is -53.7%.
As to `Cc1ccc(C(=O)N2C[C@@H]3CN(c4ncccn4)C[C@@H]3C2)cc1`, the cytotoxicity at 10 µM stood at 9.34%.
With `c1ccc(OCCCN2CCN(c3ccc4nncn4n3)CC2)cc1`, the cytotoxicity at 10 µM was -0.421%.
Under `NC(=O)CN1CCCC(C(=O)N2CCC(O)(c3ccccc3)CC2)C1` (configuration not stated) stands -7.55%; under `Cn1cc(CN2CCCC3(CCN(C(=O)c4ccoc4)C3)C2)cn1` (configuration not stated), -71.9%; under `C=C(C)CNc1ccc(C(=O)N(CC)Cc2nccn2C)cn1`, -9.36%.
With `CCn1ncc2c1CCCC2NCc1ccc(OC)c(C)c1` (configuration not stated), the cytotoxicity at 10 µM is -8%.
For `CCN(CC(=O)NC)C(=O)Cc1nc(-c2ccco2)oc1C`, the cytotoxicity at 10 µM was 22.8%.
Take `CCN(CC)CCN(C)Cc1cn(C)nc1-c1ccc2c(c1)OCCO2`: the cytotoxicity at 10 µM amounted to 2.95%.
The value for `Cc1nn(CCC(=O)N2CCCC(OCc3cccnc3)C2)c(C)c1C` (configuration not stated) was -5.47%; that for `CCN1CCC(CNC(=O)C2(c3ccc(F)cc3)CC2)C1` (configuration not stated) was -23%; that for `COCCN(Cc1ccc(F)cc1C#N)CC(F)(F)F` was -3.02%.
As for `O=C(CC1CC1)NCc1cn2c(n1)CN(C(=O)C1CCOCC1)CC2`, the cytotoxicity at 10 µM was -73.2%.
For `Cc1ccc2c(c1)CN(C(=O)c1cccs1)C(CN(C)C)CO2` (configuration not stated), the cytotoxicity at 10 µM was -16.5%.
